Source: ChEMBL document CHEMBL1157142, “Alkyl deoxy-arabino-hexopyranosides: synthesis, surface properties, and biological activities” (Bioorg Med Chem, 2008)
In brackets after ≈: the same amount, converted by molar mass. Activity calls are given as the source filed them. The calls are words filed in the database; no cut-off is given here.

Legend:
Bacillus cereus [1] = assay: Antimicrobial activity against Bacillus cereus ATCC 11778 assessed as diameter of the inhibition zone after 24 hrs by paper disk agar diffusion method; type: functional
Procedure, shortened: (§1)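 Overnight cultures were spread on agar: tryptone soy agar for Listeria, azide dextrose agar for Enterococcus, and nutrient agar for the other bacteria. 6.4 mm paper disks each received 300 µg of substance in 15 µL DMSO. Plates were incubated at 37 °C for 24 h and the inhibition-zone diameter measured. Chloramphenicol served as control. At least three replicates were run.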

Aspergillus niger = assay: Antimicrobial activity against Aspergillus niger ATCC 16404 assessed as diameter of the inhibition zone after 48 hrs by paper disk agar diffusion method; type: functional
Procedure, shortened: (§2)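 Fungal disk diffusion: overnight cultures were spread on potato dextrose agar. 6.4 mm paper disks each carried 300 µg of substance in 15 µL DMSO. Plates were incubated at 25 °C for 48 h and the inhibition-zone diameter read. Actidione was the control for A. niger and chloramphenicol for C. albicans. At least three replicates were run.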

Enterococcus faecalis [2] = assay: Antimicrobial activity against Enterococcus faecalis ATCC 29212 after 16 to 20 hrs by broth dilution method; type: functional; settings: for MIC: Enterococcus faecalis, ATCC 29212
Procedure, shortened: (§3)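 Dilution method used overnight cultures and serial compound dilutions from 500 down to 1.95 µg/mL, with chloramphenicol from 50 to 0.195 µg/mL. Incubation was at 35 °C for 16–20 h, and MIC and MLC were determined. At least three replicates were run. Only compounds giving disk inhibition diameters of 11 mm or more were tested.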

Bacillus subtilis [3] = assay: Antimicrobial activity against Bacillus subtilis ATCC 6633 after 16 to 20 hrs by broth dilution method; type: functional; settings: for MIC: Bacillus subtilis, ATCC 6633; procedure, shortened: as §3
Listeria monocytogenes [4] = assay: Antimicrobial activity against Listeria monocytogenes ATCC 7644 after 16 to 20 hrs by broth dilution method; type: functional; settings: for MIC: Listeria monocytogenes, ATCC 7644; procedure, shortened: as §3
Candida albicans = assay: Antimicrobial activity against Candida albicans ATCC 10231 assessed as diameter of the inhibition zone after 48 hrs by paper disk agar diffusion method; type: functional; procedure, shortened: as §2
Bacillus cereus [5] = assay: Antimicrobial activity against Bacillus cereus ATCC 11778 after 16 to 20 hrs by broth dilution method; type: functional; settings: for MIC: Bacillus cereus, ATCC 11778; procedure, shortened: as §3
Pyricularia oryzae = assay: Antimicrobial activity against Pyricularia oryzae DSMZ 62938 assessed as diameter of the inhibition zone after 48 hrs by paper disk agar diffusion method; type: functional
Procedure, shortened: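 Overnight culture spread on potato dextrose agar; 6.4 mm paper disks loaded with compound dissolved in DMSO. […] served as the reference control. Plates incubated at 25 °C for 48 h, then the diameter of the inhibition zone was measured in mm. At least three replicates.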

Pseudomonas aeruginosa = assay: Antimicrobial activity against Pseudomonas aeruginosa ATCC 27853 assessed as diameter of the inhibition zone after 24 hrs by paper disk agar diffusion method; type: functional; procedure, shortened: as §1
Bacillus cereus [6] = assay: Antimicrobial activity against Bacillus cereus ATCC 11778 after 1 year; type: functional, organism-based
Bacillus subtilis [7] = assay: Antimicrobial activity against Bacillus subtilis ATCC 6633 assessed as diameter of the inhibition zone after 24 hrs by paper disk agar diffusion method; type: functional; procedure, shortened: as §1
Listeria monocytogenes [8] = assay: Antimicrobial activity against Listeria monocytogenes ATCC 7644 assessed as diameter of the inhibition zone after 24 hrs by paper disk agar diffusion method; type: functional; procedure, shortened: as §1
Escherichia coli = assay: Antimicrobial activity against Escherichia coli ATCC 8739 assessed as diameter of the inhibition zone after 24 hrs by paper disk agar diffusion method; type: functional; procedure, shortened: as §1
Salmonella enteritidis = assay: Antimicrobial activity against Salmonella enteritidis ATCC 13076 assessed as diameter of the inhibition zone after 24 hrs by paper disk agar diffusion method; type: functional, Salmonella enterica subsp. enterica serovar Enteritidis; procedure, shortened: as §1
Staphylococcus aureus [9] = assay: Antimicrobial activity against Staphylococcus aureus ATCC 25923 assessed as diameter of the inhibition zone after 24 hrs by paper disk agar diffusion method; type: functional; procedure, shortened: as §1
Enterococcus faecalis [10] = assay: Antimicrobial activity against Enterococcus faecalis ATCC 29212 assessed as diameter of the inhibition zone after 24 hrs by paper disk agar diffusion method; type: functional; procedure, shortened: as §1
Staphylococcus aureus [11] = assay: Antimicrobial activity against Staphylococcus aureus ATCC 25923 after 16 to 20 hrs by broth dilution method; type: functional; settings: for MIC: Staphylococcus aureus, ATCC 25923; procedure, shortened: as §3
[12] = Cytotoxicity against human peripheral blood lymphocytes assessed as mitotic index at 100 ug/mL; settings: pbl
Procedure, shortened: (§4)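 Heparinized whole blood from healthy donors was cultured in Ham's F-10 with 15% fetal calf serum, phytohemagglutinin, L-glutamine, streptomycin and penicillin. Compounds at 10 or 100 µg/mL were added after 24 h and culture continued to 48 h. Colcemid (0.5 µg/mL final) was present for the last 3 h. Mitotic index was scored on metaphase spreads at 500×. 2% H2O2 was the positive control.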

[13] = Cytotoxicity against human peripheral blood lymphocytes assessed as mitotic index at 10 ug/mL; settings: pbl; procedure, shortened: as §4

CCCCCCCCCCCCO[C@H]1C[C@H](O)[C@@H](O)[C@H](C)O1
inhibition zone (IZ) (Bacillus cereus [1]): 27 mm | inhibition zone (IZ) (Aspergillus niger): <6.4 mm | MLC (Enterococcus faecalis [2]): >250 µg/mL | MIC (Enterococcus faecalis [2]): 15.6 µg/mL (≈ 49.3 µM) | MLC (Bacillus subtilis [3]): 15.6 µg/mL (≈ 49.3 µM) | MIC (Bacillus subtilis [3]): 7.8 µg/mL (≈ 24.6 µM) | MLC (Listeria monocytogenes [4]): 62.5 µg/mL (≈ 197 µM) | MIC (Listeria monocytogenes [4]): 31.3 µg/mL (≈ 98.9 µM) | inhibition zone (IZ) (Candida albicans): <6.4 mm | MLC (Bacillus cereus [5]): 7.8 µg/mL (≈ 24.6 µM) | MIC (Bacillus cereus [5]): 7.8 µg/mL (≈ 24.6 µM) | inhibition zone (IZ) (Pyricularia oryzae): <6.4 mm | inhibition zone (IZ) (Pseudomonas aeruginosa): <6.4 mm | Activity (Bacillus cereus [6]): Active | inhibition zone (IZ) (Bacillus subtilis [7]): 25 mm | inhibition zone (IZ) (Listeria monocytogenes [8]): 12 mm | inhibition zone (IZ) (Escherichia coli): <6.4 mm | inhibition zone (IZ) (Salmonella enteritidis): <6.4 mm | inhibition zone (IZ) (Staphylococcus aureus [9]): 9 mm | inhibition zone (IZ) (Enterococcus faecalis [10]): 13 mm

O=C(N[C@H](CO)[C@H](O)c1ccc([N+](=O)[O-])cc1)C(Cl)Cl [CHLORAMPHENICOL]
MLC (Enterococcus faecalis [2]): >50 µg/mL | MIC (Enterococcus faecalis [2]): 6.3 µg/mL (≈ 19.5 µM) | MLC (Bacillus subtilis [3]): >50 µg/mL | MIC (Bacillus subtilis [3]): 3.1 µg/mL (≈ 9.59 µM) | MLC (Listeria monocytogenes [4]): >50 µg/mL | MIC (Listeria monocytogenes [4]): 6.3 µg/mL (≈ 19.5 µM) | MLC (Bacillus cereus [5]): 12.5 µg/mL (≈ 38.7 µM) | MIC (Bacillus cereus [5]): 6.3 µg/mL (≈ 19.5 µM) | MLC (Staphylococcus aureus [11]): >50 µg/mL | MIC (Staphylococcus aureus [11]): 6.3 µg/mL (≈ 19.5 µM)

CCCCCCCCCCCCO[C@H]1C[C@@H](O)[C@H](O)[C@@H](CO)O1
inhibition zone (IZ) (Bacillus cereus [1]): 10 mm | inhibition zone (IZ) (Aspergillus niger): <6.4 mm | MLC (Enterococcus faecalis [2]): >500 µg/mL | MIC (Enterococcus faecalis [2]): 31.3 µg/mL (≈ 94.1 µM) | MIC (Bacillus subtilis [3]): > 500 µg/mL | MLC (Listeria monocytogenes [4]): >500 µg/mL | MIC (Listeria monocytogenes [4]): 250 µg/mL (≈ 752 µM) | inhibition zone (IZ) (Candida albicans): 10 mm | MIC (Bacillus cereus [5]): > 500 µg/mL | inhibition zone (IZ) (Pyricularia oryzae): <6.4 mm | MIC (Staphylococcus aureus [11]): > 500 µg/mL | inhibition zone (IZ) (Pseudomonas aeruginosa): <6.4 mm | inhibition zone (IZ) (Bacillus subtilis [7]): 10 mm | Activity [12]: 6.75 | inhibition zone (IZ) (Listeria monocytogenes [8]): <6.4 mm | inhibition zone (IZ) (Escherichia coli): <6.4 mm | inhibition zone (IZ) (Salmonella enteritidis): <6.4 mm | inhibition zone (IZ) (Staphylococcus aureus [9]): <6.4 mm | Activity [13]: 13.5 | inhibition zone (IZ) (Enterococcus faecalis [10]): 17 mm

CCCCCCCCO[C@@H]1C[C@@H](O)[C@H](O)[C@@H](CO)O1
inhibition zone (IZ) (Bacillus cereus [1]): <6.4 mm | inhibition zone (IZ) (Aspergillus niger): <6.4 mm | inhibition zone (IZ) (Candida albicans): <6.4 mm | inhibition zone (IZ) (Pyricularia oryzae): <6.4 mm | inhibition zone (IZ) (Pseudomonas aeruginosa): <6.4 mm | inhibition zone (IZ) (Bacillus subtilis [7]): <6.4 mm | Activity [12]: 3 | inhibition zone (IZ) (Listeria monocytogenes [8]): <6.4 mm | inhibition zone (IZ) (Escherichia coli): <6.4 mm | inhibition zone (IZ) (Salmonella enteritidis): <6.4 mm | inhibition zone (IZ) (Staphylococcus aureus [9]): <6.4 mm | Activity [13]: 10.75 | inhibition zone (IZ) (Enterococcus faecalis [10]): <6.4 mm

CCCCCCCCO[C@H]1C[C@@H](O)[C@H](O)[C@@H](CO)O1
inhibition zone (IZ) (Bacillus cereus [1]): 11 mm | inhibition zone (IZ) (Aspergillus niger): <6.4 mm | MLC (Enterococcus faecalis [2]): >500 µg/mL | MIC (Enterococcus faecalis [2]): 31.3 µg/mL (≈ 113 µM) | MIC (Bacillus subtilis [3]): > 500 µg/mL | inhibition zone (IZ) (Candida albicans): <6.4 mm | MIC (Bacillus cereus [5]): > 500 µg/mL | inhibition zone (IZ) (Pyricularia oryzae): <6.4 mm | inhibition zone (IZ) (Pseudomonas aeruginosa): <6.4 mm | inhibition zone (IZ) (Bacillus subtilis [7]): 12 mm | inhibition zone (IZ) (Listeria monocytogenes [8]): <6.4 mm | inhibition zone (IZ) (Escherichia coli): <6.4 mm | inhibition zone (IZ) (Salmonella enteritidis): <6.4 mm | inhibition zone (IZ) (Staphylococcus aureus [9]): <6.4 mm | inhibition zone (IZ) (Enterococcus faecalis [10]): 14 mm

CCCCCCCCCCCCO[C@@H]1C[C@@H](O)[C@H](O)[C@@H](CO)O1
inhibition zone (IZ) (Bacillus cereus [1]): <6.4 mm | inhibition zone (IZ) (Aspergillus niger): <6.4 mm | inhibition zone (IZ) (Candida albicans): 9 mm | inhibition zone (IZ) (Pyricularia oryzae): <6.4 mm | inhibition zone (IZ) (Pseudomonas aeruginosa): <6.4 mm | inhibition zone (IZ) (Bacillus subtilis [7]): 9 mm | Activity [12]: 7.75 | inhibition zone (IZ) (Listeria monocytogenes [8]): 10 mm | inhibition zone (IZ) (Escherichia coli): <6.4 mm | inhibition zone (IZ) (Salmonella enteritidis): <6.4 mm | inhibition zone (IZ) (Staphylococcus aureus [9]): <6.4 mm | Activity [13]: 13.5 | inhibition zone (IZ) (Enterococcus faecalis [10]): <6.4 mm

CCCCCCCCO[C@@H]1C[C@H](O)[C@@H](O)[C@H](C)O1
inhibition zone (IZ) (Bacillus cereus [1]): 12 mm | inhibition zone (IZ) (Aspergillus niger): <6.4 mm | MIC (Bacillus subtilis [3]): > 500 µg/mL | MIC (Listeria monocytogenes [4]): > 500 µg/mL | inhibition zone (IZ) (Candida albicans): 11 mm | MIC (Bacillus cereus [5]): > 500 µg/mL | inhibition zone (IZ) (Pyricularia oryzae): <6.4 mm | MIC (Staphylococcus aureus [11]): > 500 µg/mL | inhibition zone (IZ) (Pseudomonas aeruginosa): 9 mm | inhibition zone (IZ) (Bacillus subtilis [7]): 10 mm | inhibition zone (IZ) (Listeria monocytogenes [8]): 10 mm | inhibition zone (IZ) (Escherichia coli): 9 mm | inhibition zone (IZ) (Salmonella enteritidis): <6.4 mm | inhibition zone (IZ) (Staphylococcus aureus [9]): 12 mm | inhibition zone (IZ) (Enterococcus faecalis [10]): 9 mm

CCCCCCCCO[C@H]1C[C@H](O)[C@@H](O)[C@H](C)O1
inhibition zone (IZ) (Bacillus cereus [1]): 12 mm | inhibition zone (IZ) (Aspergillus niger): <6.4 mm | MLC (Bacillus subtilis [3]): >500 µg/mL | MIC (Bacillus subtilis [3]): 250 µg/mL (≈ 960 µM) | inhibition zone (IZ) (Candida albicans): 10 mm | MLC (Bacillus cereus [5]): 500 µg/mL (≈ 1920 µM) | MIC (Bacillus cereus [5]): 250 µg/mL (≈ 960 µM) | inhibition zone (IZ) (Pyricularia oryzae): 13 mm | MLC (Staphylococcus aureus [11]): 500 µg/mL (≈ 1920 µM) | MIC (Staphylococcus aureus [11]): 500 µg/mL (≈ 1920 µM) | inhibition zone (IZ) (Pseudomonas aeruginosa): 8 mm | inhibition zone (IZ) (Bacillus subtilis [7]): 12 mm | inhibition zone (IZ) (Listeria monocytogenes [8]): 10 mm | inhibition zone (IZ) (Escherichia coli): 8 mm | inhibition zone (IZ) (Salmonella enteritidis): <6.4 mm | inhibition zone (IZ) (Staphylococcus aureus [9]): 11 mm | inhibition zone (IZ) (Enterococcus faecalis [10]): 10 mm

CCCCCCCCCCCCO[C@@H]1C[C@H](O)[C@@H](O)[C@H](C)O1
inhibition zone (IZ) (Bacillus cereus [1]): <6.4 mm | inhibition zone (IZ) (Aspergillus niger): <6.4 mm | inhibition zone (IZ) (Candida albicans): <6.4 mm | inhibition zone (IZ) (Pyricularia oryzae): <6.4 mm | inhibition zone (IZ) (Pseudomonas aeruginosa): <6.4 mm | inhibition zone (IZ) (Bacillus subtilis [7]): <6.4 mm | inhibition zone (IZ) (Listeria monocytogenes [8]): <6.4 mm | inhibition zone (IZ) (Escherichia coli): <6.4 mm | inhibition zone (IZ) (Salmonella enteritidis): <6.4 mm | inhibition zone (IZ) (Staphylococcus aureus [9]): <6.4 mm | inhibition zone (IZ) (Enterococcus faecalis [10]): <6.4 mm
